Most compounds without a hit are left out; they make up all but 0.55% or so of the library.
OXTR potentiate: human OXTR potentiators, primary screen, fluorescence, CHO-OTR cells, Fluo-8 calcium | Fluo-8 calcium fluorescence, potentiator mode; 0% = oxytocin EC15, 100% = EC100 | 320,000 compounds, 0.061% hits | Oxytocin receptor (Homo sapiens), P30559 | activation, % at 3 µM;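 active means activation above that plate's cutoff, the mean activation of tested compounds plus 3 SD, cut at about 6.6% in these data, passing the limit was not always enough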;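 further: 100% uses oxytocin at 75 nM as the full agonist control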
Target sequence (P30559 whole entry, looked up): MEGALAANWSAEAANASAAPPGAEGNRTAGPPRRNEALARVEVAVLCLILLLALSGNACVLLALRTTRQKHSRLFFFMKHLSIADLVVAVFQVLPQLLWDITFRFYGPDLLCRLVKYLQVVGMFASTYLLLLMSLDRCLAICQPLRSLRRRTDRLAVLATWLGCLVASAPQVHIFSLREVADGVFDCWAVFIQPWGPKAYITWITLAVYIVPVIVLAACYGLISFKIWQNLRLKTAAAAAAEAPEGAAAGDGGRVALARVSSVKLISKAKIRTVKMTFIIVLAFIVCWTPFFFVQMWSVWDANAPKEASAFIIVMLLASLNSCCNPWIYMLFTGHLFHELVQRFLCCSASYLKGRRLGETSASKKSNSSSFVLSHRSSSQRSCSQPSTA
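System: human OTR in CHO cells / Also added: sub-maximal oxytocin, roughly EC15 / Control set: EC15 oxytocin low, 75 nM oxytocin high / Schedule: 6 min compound pre-incubation at room temperature, 100 s kinetic read / Compound: single-point 3.0 µM / Replication: singlicate / Technique: Fluo-8 calcium dye fluorescence / Read-out basis: % activation of max/min ratio relative to oxytocin controls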
TRPML3 ag: human TRPML3 channel agonists, primary screen, cell-based, HEK293 TRPML3-YFP, Fluo-8 calcium fluorescence, 3 µM; 100% = the carbachol control signal; Mucolipin-3 (Homo sapiens), Q8TDD5; activation, % at 3 µM; 220,000 compounds, 0.29% hits; AID 1448, 2008;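 active means activation above its plate's cutoff, the mean activation of the plate's test wells plus 3 SD, cut at about 12% in these data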;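 further: 0% = DMSO only wells and 100% = carbachol wells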
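Material: HEK293 cells stably carrying human TRPML3-YFP; compound dosing: single dose, 3 µM final nominal compound, 0.3% DMSO final; incubation: 1-h 37 °C dye load, 5-s basal, 120-s post-compound reads; technique: Fluo-8 intracellular calcium fluorescence, excitation 470-495 nm, emission 515-575 nm; read-out basis: percent activation from peak-to-basal fluorescence ratio, scaled between DMSO and carbachol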
OXTR agonist: human OXTR agonists, primary screen, fluorescence, CHO-OTR cells, Fluo-8 calcium. AID 2435, 2010. activation, % at 3 µM. Oxytocin receptor (Homo sapiens), P30559. Fluo-8 calcium fluorescence; normalized: DMSO 0%, oxytocin 100%. 320,000 compounds, 0.32% hits;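 active means activation above the mean of all tested compounds plus 3 SD, cutoff set per screening run, cut at about 20% in these data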;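 further: peak over basal fluorescence ratio from a 100 s FLIPR kinetic read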
zfTRPN1 agonist: zebrafish TRPN1 channel agonists, primary screen, cell-based, HEK293, calcium fluorescence. activation, % at 3 µM. 220,000 compounds, 0.18% hits. AID 1424, 2008. transient receptor potential cation channel N1 (TRPN1/NompC), Danio rerio. HEK293 zebrafish TRPN1-YFP, Fluo-8 calcium fluorescence; 100% = response to 87 µM carbachol;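 active means activation above its plate's cutoff, the mean activation of test wells on that plate plus 3 SD, cut at about 19% in these data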;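 further: 0% = DMSO alone and 100% = 87 µM carbachol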
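Material: zebrafish TRPN1-YFP in HEK293 cells; Doses: single test compound dose, 3 µM nominal, 0.3% DMSO; Timing: dye loading 1 h at 37 °C, then 30 min room temperature; Technique: intracellular calcium fluorescence with Fluo-8; Benchmarks: high carbachol 87 µM, low DMSO alone.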
V1R ag counter: agonists of human V1a receptor, primary screen, counter-screen for OXTR agonist project, fluorescence, CHO-V1R cells; activation, % at 3 µM; 320,000 compounds, 0.25% hits; Vasopressin V1a receptor (Homo sapiens), P37288; Fluo-8 calcium fluorescence, agonist mode; 0% DMSO, 100% 3 nM vasopressin; AID 2797, 2010;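 active means activation above the mean activation of all tested compounds plus 3 SD, per screening run, cut at about 20% in these data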;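 further: signal is peak over basal fluorescence ratio across a 100 second FLIPR read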
TRPN1 counter: zebrafish TRPN1 channel agonists, counter-screen for TRPML3 agonist project, cell-based, HEK293 TRPN1-YFP, Fluo-8 calcium. AID 1525, 2009. activation, % at 3 µM. shares compounds with TRPML3 ag. Fluo-8 calcium fluorescence; scaled: carbachol wells 100%, DMSO wells 0%. 310 compounds, 10% hits;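 active means mean activation over replicates above a set limit taken from the earlier TRPN1 channel primary screen, cut at about 19% in these data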;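 further: 100% = carbachol and 0% = 0.3% DMSO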
TRPML3 ag conf: human TRPML3 channel agonists, confirmation, cell-based, HEK293 TRPML3-YFP, Fluo-8 calcium, triplicate; shares compounds with TRPML3 ag; Fluo-8 calcium fluorescence; 100% set by carbachol, 0% by DMSO; activation, % at 3 µM; 310 compounds, 80% hits; AID 1526, 2009;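 active means activation above a set limit derived from the earlier primary screen, cut at about 12% in these data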
* = called active by the depositor; / = no result shown.

SMILES	OXTR potentiate	TRPML3 ag	OXTR agonist	zfTRPN1 agonist	V1R ag counter	TRPN1 counter	TRPML3 ag conf
COC(=O)c1[nH]c2c(c1C)C(=O)CC(c1cccs1)C2 (configuration not stated)	-3	26*	2	1	4	0	0
O=C(COc1ccc(/C=N/NC(=O)c2ccccc2)cc1)Nc1ccc([N+](=O)[O-])cc1	-8	0	0	4	0	/	/
CCOc1ccc(S(=O)(=O)NC(C)(C)C)cc1-c1nc2c(C(C)(C)C)nn(C)c2c(=O)[nH]1	-8	24*	-1	-1	1	2	147*
CCCOc1cc(C)c(Cl)cc1S(=O)(=O)N(CC)CC	-9	26*	-2	-2	-2	-2	97*
Cn1cccc1C(=O)OCc1cc(-c2ccco2)on1	-6	/	-2	/	-2	/	/
CCN(CC)c1ccc2cc(-c3nnc(-c4ccccc4)o3)c(=O)oc2c1	-17	12*	42*	19	50*	248*	177*
Cc1cc(N2CCCC2)ccc1/C=C1/C(=O)N(C)C(=S)N1C	-11	4	8	5	12	/	/
C=C(C)CN1CCN(S(=O)(=O)c2ccc(C)c(N(C)S(=O)(=O)c3ccc(C)cc3)c2C)CC1	-6	60*	-1	2	0	-1	78*
CCOc1cc(/C=C2\SC(=S)N(C(C(=O)O)c3ccccc3)C2=O)ccc1O (configuration not stated)	-34	13*	38*	14	32*	33*	15*
COc1ccc(OC)c(S(=O)(=O)N2CCCC(N3CCN(c4ccccc4)CC3)C2)c1 (configuration not stated)	-4	/	-1	/	3	/	/
CC1CCCC(C)N1C(=C(Cl)Cl)C(=C1SCCS1)[N+](=O)[O-] (configuration not stated)	-6	14*	-2	0	0	10	55*
COC(=O)c1cc(-c2ccc(S(=O)(=O)N3CCCCC3)cc2)c(C(F)(F)F)s1	-13	16*	-3	0	0	-1	19*
O=C(CC1OC(=O)c2ccccc21)Nc1ccc(Cl)c(S(=O)(=O)N2CCCCC2)c1 (configuration not stated)	-14	/	2	/	5	/	/
Cc1cc(NC(=O)COC(=O)C(Cc2ccccc2)NC(=O)c2ccco2)no1 (configuration not stated)	-10	18*	-1	5	0	22*	24*
CC(C)(C)OC(=O)N[C@@H](C(=O)OC(C)(C)C)c1ccc(Br)cc1	-8	/	-2	/	-1	/	/
CCOc1cc(S(=O)(=O)N2CCCCCC2)ccc1F	-7	15*	-1	-1	-1	0	22*
Cc1ccc(N(C)S(=O)(=O)c2ccc(C)cc2)cc1	0	49*	0	-1	0	-3	25*
CCOC(=O)C(C)(C)N(Cc1cccc(C)c1)S(=O)(=O)c1cccc([N+](=O)[O-])c1	-8	12*	-1	-2	0	-1	36*
Nc1nc2ccccc2n1CCOc1ccc(Cl)cc1	-8	/	6	/	6	/	/
O=C1C=C(NC2=CC3OC(c4ccccc4)OCC3OC2=O)CCC1 (configuration not stated)	1	30*	1	1	1	1	1
Cc1ccc(S(=O)(=O)NCC(=O)OCC(=O)N(C)C2CCS(=O)(=O)C2)cc1 (configuration not stated)	0	/	0	/	1	/	/
Cc1nnc2nc(-c3ccccc3)nc(-c3ccccc3)n12	-8	0	-2	-1	0	/	/
Cc1ccc(N/C(N)=N/c2nc(C)cc(C)n2)cc1	-12	15*	7	9	7	31*	20*
CC(C)CN(C(=O)c1ccc(C(F)(F)F)cc1)c1c(N)n(CC(C)C)c(=O)[nH]c1=O	-2	/	1	/	2	/	/
Cc1ccc(C(=O)CSC2=C(C#N)C(c3ccco3)CC(=O)N2)c(C)c1 (configuration not stated)	-11	16*	52*	18	53*	9	3
SMILES	OXTR potentiate	TRPML3 ag	OXTR agonist	zfTRPN1 agonist	V1R ag counter	TRPN1 counter	TRPML3 ag conf
Cc1ccc(/C(N)=N/OC(=O)CN(C)S(=O)(=O)c2ccc(C)cc2)cc1	-8	/	0	/	4	/	/
Cc1ccc(CN(CC(=O)NCCc2ccccc2)C(=O)c2csnn2)cc1	-10	/	0	/	0	/	/
CC(C)c1nnc(NC(=O)C2CCN(C(=O)Nc3ccccc3)CC2)s1	-1	/	0	/	0	/	/
CC(C)Oc1ccc(/C=N/NC(=O)C(CSCc2ccccc2)NC(=O)c2ccc([N+](=O)[O-])cc2)cc1 (configuration not stated)	-15	53*	-2	1	-1	6	78*
Cc1ccc(S(=O)(=O)N2CCC(C)CC2)c([N+](=O)[O-])c1	-4	48*	-2	-1	-1	-1	60*
COC(=O)c1c(C(=O)c2ccc(Br)cc2)n(C)c2ccccc12	-4	/	-1	/	0	/	/
Cc1ccc(S(=O)(=O)N2CCC(C)CC2)cc1[N+](=O)[O-]	/	93*	/	-1	/	1	87*
CCO/C=C1\SC(=S)N(c2ccc(Cl)cc2)C1=O	0	1	3	0	3	/	/
Cc1ccc(S(=O)(=O)Nc2ccccc2-c2ccccc2)cc1	-14	91*	1	-1	0	-1	97*
CCOC(=O)Cn1c(=NC(=O)CSC(C)=O)sc2cc(OC)ccc21	-10	0	-1	-2	0	/	/
CC(C)Cn1c(SCC(=O)N2CCCc3ccccc32)nc2ccccc2c1=O	-3	0	-2	-1	-1	/	/
COc1ccc(C2C(C(C)=O)=C(C)N=c3s/c(=C\c4cc(C)n(C)c4C)c(=O)n32)c(OC)c1 (configuration not stated)	-24	16*	35*	16	40*	28*	18*
O=C(Nc1ccccc1)c1ccc(OC(=O)c2ccccc2)cc1	3	/	-1	/	-1	/	/
CCc1nnc(NC(=O)COc2ccc(N(C)S(=O)(=O)c3ccc(C)cc3)cc2)s1	/	23*	/	1	/	2	63*

Assay outcomes deposited in PubChem BioAssay by The Scripps Research Institute Molecular Screening Center.
